Source: ChEMBL document CHEMBL1629691, “Intrapulmonary pharmacokinetics and pharmacodynamics of micafungin in adult lung transplant patients” (Antimicrob Agents Chemother, 2010)
Numbered stars: 1 amine (or outer) side, 2 acyl side, 3 side chain; on linkers, the order of the positions; unused ones are H or OH. Bridge positions count the residues as written; N and C are the ends. Square brackets hold non-standard residues; d marks the D form. Peptide text beside a SMILES is read from it. * marks the point of attachment. hTyr(3S-OH,4S-OH,3'-OSO3H) = N[C@H](C(=O)O)[C@H](O)[C@@H](O)c1ccc(O)c(OS(=O)(=O)O)c1; Orn(4R-OH,5R-OH) = O=C([C@H](C[C@@H](O)[C@@H](O)N[*:3])N[*:1])[*:2]; Pro(3S-OH,4S-Me) = C[C@H]1CN[C@H](C(=O)O)[C@H]1O; X1 = CCCCCOc1ccc(-c2cc(-c3ccc(C(=O)*)cc3)no2)cc1; Gln(3R-OH) = NC(=O)C[C@@H](O)[C@H](N)C(=O)O; Hyp = O=C(O)[C@@H]1C[C@@H](O)CN1

Key:
[1] = Ratio of total Cmax to MIC90 in lung transplant recipient invasive aspergillosis patient infected with Aspergillus fumigatus; type: functional
[2] = Tmax in alveolar cells of lung transplant recipient invasive aspergillosis patient at 150 mg, iv QD for 4 consecutive days by HPLC; type: ADME, organism-based, Pneumocyte; details: human
How it was run: (§1)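 150-mg IV dose; BAL at 3, 5, 8, 18 or 24 h after the dose, about 4 subjects per time group. Plasma, ELF and alveolar cell drug was measured by reversed-phase HPLC with UV detection. Values were averaged per time point. Cmax is the highest mean over the five groups; Tmax is the mean dose-to-BAL time of that group.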

[3] = Ratio of drug level in alveolar cell to plasma of lung transplant recipient invasive aspergillosis patient at 150 mg, iv QD for 4 consecutive days measured after 8 hrs post last dose; type: ADME, organism-based, Pneumocyte; details: human, alveolar cells / plasma
[4] = AUC (0 to 24 hrs) in lung transplant recipient invasive aspergillosis patient plasma at 150 mg, iv administered as single dose; type: ADME, organism-based; set-up: dose 150 mg, time < 24 hr, route intravenous; details: human
How it was run: (§2)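 Single 150-mg IV dose in adult lung transplant recipients. Plasma, ELF (epithelial lining fluid) and alveolar cell concentrations were measured by HPLC at the time of bronchoscopy. AUC0-24 came from a population model: a linear four-compartment model fit to all compartments, with the plasma two-compartment model used for the plasma profile.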

[5] = Cmax in epithelial lining fluid of lung transplant recipient invasive aspergillosis patient at 150 mg, iv QD for 4 consecutive days by HPLC; type: ADME, organism-based; set-up: dose 150 mg, route intravenous; details: human; how it was run: as §1
[6] = system: Homo sapiens; assay: Hepatotoxicity in lung transplant recipient invasive aspergillosis patient assessed as serum AST level at 150 mg, iv QD for 4 consecutive days measured post last dose; type: toxicity, organism-based; details: in vivo
How it was run: (§3)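 Serum creatinine, AST, ALT and total bilirubin were recorded from routine clinical laboratory tests before enrolment and again after BAL, at a mean of 10.7 days after infusion.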

[7] = Drug level in epithelial lining fluid of lung transplant recipient invasive aspergillosis patient at 150 mg, iv QD for 4 consecutive days measured after 8 hrs post last dose by HPLC; type: ADME, organism-based; details: human, read-out: Drug uptake
How it was run: (§4)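 150-mg IV micafungin, then bronchoscopy with BAL (20-ml saline aliquots) at the stated time after the dose. Blood was drawn in heparin at the same time. The BAL fluid was spun at 400 × g for 5 min at 4°C; supernatant and cell pellet were frozen at −80°C. Micafungin was measured by solid-phase extraction and C8 HPLC with UV detection at 271.5 nm, using anidulafungin as internal standard.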

[8] = Drug level in lung transplant recipient invasive aspergillosis patient plasma at 150 mg, iv QD for 4 consecutive days measured after 3 hrs post last dose by HPLC; type: ADME, organism-based; details: human, read-out: Drug uptake; how it was run: as §4
[9] = Ratio of Cmax in lung transplant recipient invasive aspergillosis patient alveolar cell to MIC90 for Aspergillus fumigatus; type: functional, Pneumocyte
[10] = Ratio of drug level in alveolar cell to plasma of lung transplant recipient invasive aspergillosis patient at 150 mg, iv QD for 4 consecutive days measured after 3 hrs post last dose; type: ADME, organism-based, Pneumocyte; details: human, alveolar cells / plasma
[11] = Ratio of drug level in epithelial lining fluid to plasma in lung transplant recipient invasive aspergillosis patient at 150 mg, iv measured after 5 hrs post last dose; details: human
[12] = Drug level in alveolar cells of lung transplant recipient invasive aspergillosis patient at 150 mg, iv QD for 4 consecutive days measured after 5 hrs post last dose by HPLC; type: ADME, organism-based, Pneumocyte; details: human, read-out: Drug uptake; how it was run: as §4
[13] = system: Homo sapiens; assay: Hepatotoxicity in lung transplant recipient invasive aspergillosis patient assessed as serum ALT level at 150 mg, iv measured post last dose; details: in vivo
[14] = Drug level in alveolar cells of lung transplant recipient invasive aspergillosis patient at 150 mg, iv single dose measured after 5 hrs post dose by HPLC; details: human, read-out: Drug uptake
[15] = Drug level in epithelial lining fluid of lung transplant recipient invasive aspergillosis patient at 150 mg, iv QD for 4 consecutive days measured after 3 hrs post last dose by HPLC; type: ADME, organism-based; details: human, read-out: Drug uptake; how it was run: as §4
[16] = Drug level in lung transplant recipient invasive aspergillosis patient plasma at 150 mg, iv QD for 4 consecutive days measured after 8 hrs post last dose by HPLC; type: ADME, organism-based; details: human, read-out: Drug uptake; how it was run: as §4
[17] = Drug level in lung transplant recipient invasive aspergillosis patient plasma at 150 mg, iv QD for 4 consecutive days measured after 18 hrs post last dose by HPLC; type: ADME, organism-based; details: human, read-out: Drug uptake; how it was run: as §4
[18] = Cmax in alveolar cells of lung transplant recipient invasive aspergillosis patient at 150 mg, iv QD for 4 consecutive days by HPLC; type: ADME, organism-based, Pneumocyte; set-up: dose 150 mg, route intravenous; details: human; how it was run: as §1
[19] = Ratio of drug level in alveolar cell to plasma of lung transplant recipient invasive aspergillosis patient at 150 mg, iv QD for 4 consecutive days measured after 18 hrs post last dose; type: ADME, organism-based, Pneumocyte; details: human, alveolar cells / plasma
[20] = AUC (0 to 24 hrs) in epithelial lining fluid of lung transplant recipient invasive aspergillosis patient plasma at 150 mg, iv administered as single dose; type: ADME, organism-based; set-up: time < 24 hr, dose 150 mg, route intravenous; details: human; how it was run: as §2
[21] = Ratio of drug level in epithelial lining fluid to plasma in lung transplant recipient invasive aspergillosis patient at 150 mg, iv QD for 4 consecutive days measured after 3 hrs post last dose; type: ADME, organism-based; details: human
[22] = system: Homo sapiens; assay: Hepatotoxicity in lung transplant recipient invasive aspergillosis patient assessed as total bilirubin level at 150 mg, iv QD for 4 consecutive days measured post last dose; type: toxicity, organism-based; details: in vivo; how it was run: as §3
[23] = Drug level in epithelial lining fluid of lung transplant recipient invasive aspergillosis patient at 150 mg, iv single dose measured after 5 hrs post dose by HPLC; details: human, read-out: Drug uptake
[24] = Ratio of drug level in alveolar cell to plasma of lung transplant recipient invasive aspergillosis patient at 150 mg, iv QD for 4 consecutive days measured after 24 hrs post last dose; type: ADME, organism-based, Pneumocyte; details: human, alveolar cells / plasma
[25] = Drug level in alveolar cells of lung transplant recipient invasive aspergillosis patient at 150 mg, iv QD for 4 consecutive days measured after 18 hrs post last dose by HPLC; type: ADME, organism-based, Pneumocyte; details: human, read-out: Drug uptake; how it was run: as §4

## CCCCCOc1ccc(-c2cc(-c3ccc(C(=O)N[C@H]4C[C@@H](O)[C@@H](O)NC(=O)[C@@H]5[C@@H](O)[C@@H](C)CN5C(=O)[C@H]([C@H](O)CC(N)=O)NC(=O)[C@H]([C@H](O)[C@@H](O)c5ccc(O)c(OS(=O)(=O)O)c5)NC(=O)[C@@H]5C[C@@H](O)CN5C(=O)[C@H]([C@@H](C)O)NC4=O)cc3)no2)cc1 [MICAFUNGIN] (X1-[Orn(4R-OH,5R-OH)]T[Hyp][hTyr(3S-OH,4S-OH,3'-OSO3H)][Gln(3R-OH)][Pro(3S-OH,4S-Me)]; lactam 1-C)
[1]
  Ratio: 316
[2]
  Tmax: 17.9 h
[3]
  Kp at 8 h: 1.23
[4]
  AUC(0-t) at 24 h: 79200 ng·h/mL
[5]
  Cmax: 1380 ng/mL
[6]
  Activity: 28.6 IU/L
[7]
  concentration at 8 h: 50 ng/mL
[8]
  concentration at 3 h: 4930 ng/mL
[9]
  Ratio: 1115
[10]
  Kp at 3 h: 1.53
[11]
  Kp at 5 h: 0.15
[12]
  concentration at 5 h: 53300 ng/mL
[13]
  Activity: 41.6 IU/L
[14]
  concentration at 5 h: 2840 ng/mL
[15]
  concentration at 3 h: 40 ng/mL
[16]
  concentration at 8 h: 3930 ng/mL
[17]
  concentration at 18 h: 2380 ng/mL
[18]
  Cmax: 17400 ng/mL
[19]
  Kp at 18 h: 7.62
[20]
  AUC(0-t) at 24 h: 14400 ng·h/mL
[21]
  Kp at 3 h: 0.01
[22]
  Activity: 0.74 mg/dL
[23]
  concentration at 5 h: 710 ng/mL
[24]
  Kp at 24 h: 6.22
[25]
  concentration at 18 h: 17400 ng/mL
